Tests used:
Homo sapiens [1] = species on record: Homo sapiens; test: Selectivity ratio of Kinact/Ki for recombinant His6-tagged PAD3 (unknown origin) to Kinact/Ki for recombinant full length N-terminal GST-tagged human PAD4 expressed in Escherichia coli Rosetta cells
Outline: (§1)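 Enzyme at 2.0 μM (PAD1, PAD2, PAD4) or 5.0 μM (PAD3) incubated at 37 °C with various inhibitor concentrations in 50 mM HEPES, 10 mM CaCl₂, 2 mM DTT, pH 7.6. Timed aliquots moved into substrate mix: 10 mM BAEE, or 10 mM BAA for PAD3. […] Selectivity ratios taken from these values.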

Homo sapiens [2] = species on record: Homo sapiens; test: Selectivity ratio of Kinact/Ki for recombinant human PAD2 expressed in Escherichia coli BL21(DE3)pLysS cells to Kinact/Ki for recombinant full length N-terminal GST-tagged human PAD4 expressed in Escherichia coli Rosetta cells; outline: as §1
Homo sapiens [3] = species on record: Homo sapiens; test: Selectivity ratio of Kinact/Ki for recombinant His6-tagged PAD1 (unknown origin) to Kinact/Ki for recombinant full length N-terminal GST-tagged human PAD4 expressed in Escherichia coli Rosetta cells; outline: as §1
Homo sapiens [4] = species on record: Homo sapiens; test: Selectivity ratio of Kinact/Ki for recombinant full length N-terminal GST-tagged human PAD4 expressed in Escherichia coli Rosetta to Kinact/Ki for recombinant His6-tagged PAD3 (unknown origin); outline: as §1
Homo sapiens [5] = species on record: Homo sapiens; test: Selectivity ratio of Kinact/Ki for recombinant human PAD2 expressed in Escherichia coli BL21(DE3)pLysS to Kinact/Ki for recombinant His6-tagged PAD3 (unknown origin); outline: as §1
Homo sapiens [6] = species on record: Homo sapiens; test: Selectivity ratio of Kinact/Ki for recombinant His6-tagged PAD1 (unknown origin) to Kinact/Ki for recombinant His6-tagged PAD3 (unknown origin); outline: as §1

SMILES	Selectivity ratio (Homo sapiens [1])	Selectivity ratio (Homo sapiens [2])	Selectivity ratio (Homo sapiens [3])	Selectivity ratio (Homo sapiens [4])	Selectivity ratio (Homo sapiens [5])	Selectivity ratio (Homo sapiens [6])
COc1cccc2c1nc([C@H](CCCNC(=N)CCl)NC(=O)c1cccc3c1C(=O)N(C(C)C)C3)n2C	1.2	4.1	3.5	–	–	–
N=C(CF)NCCC[C@H](NC(=O)c1cccc2c1C(=O)NC2)c1nc2ccccc2[nH]1	–	–	–	10	3.3	24
Cn1c([C@H](CCCNC(=N)CCl)NC(=O)c2cccc3c2C(=O)NC3)nc2ccccc21	2	3.1	61	–	–	–
CCN1Cc2cccc(C(=O)N[C@@H](CCCNC(=N)CCl)c3nc4cc(OC)ccc4n3CC)c2C1=O	8.4	27	21	–	–	–
CCOc1cccc2c1nc([C@H](CCCNC(=N)CCl)NC(=O)c1cccc3c1C(=O)N(CC)C3)n2C	5.5	43	12	–	–	–
CCN1Cc2cccc(C(=O)N[C@@H](CCCNC(=N)CF)c3nc4cc(OC)ccc4n3C)c2C1=O	–	–	–	3.8	125	47
CCN1Cc2cccc(C(=O)N[C@@H](CCCNC(=N)CF)c3nc4ccccc4n3C(C)C)c2C1=O	3.4	22	10	–	–	–
CCN1Cc2cccc(C(=O)N[C@@H](CCCNC(=N)CCl)c3nc4ccccc4n3CC)c2C1=O	2.1	14	18	–	–	–
CCN1Cc2cccc(C(=O)N[C@@H](CCCNC(=N)CCl)c3nc4cc(OC)ccc4[nH]3)c2C1=O	4.1	9.1	7.8	–	–	–
CC(C)n1c([C@H](CCCNC(=N)CCl)NC(=O)c2ccccc2C(=O)O)nc2ccccc21	3.8	38	68	–	–	–
COc1cccc2c1nc([C@H](CCCNC(=N)CCl)NC(=O)c1cccc3c1C(=O)NC3)n2C	–	–	–	1.3	3.9	3.9
CC(C)n1c([C@H](CCCNC(=N)CF)NC(=O)c2cccc3c2C(=O)NC3)nc2ccccc21	–	–	–	2.4	20	12
CCn1c([C@H](CCCNC(=N)CF)NC(=O)c2cccc3c2C(=O)NC3)nc2cc(OC)ccc21	2.5	50	24	–	–	–
COc1cccc2[nH]c([C@H](CCCNC(=N)CF)NC(=O)c3cccc4c3C(=O)NC4)nc12	3.8	8	42	–	–	–
Cn1c([C@H](CCCNC(=N)CF)NC(=O)c2cccc3c2C(=O)NC3)nc2ccccc21	–	–	–	1	8.9	25
CCN1Cc2cccc(C(=O)N[C@@H](CCCNC(=N)CCl)c3nc4cc(OC)ccc4n3C)c2C1=O	9.3	32	37	–	–	–
CCN1Cc2cccc(C(=O)N[C@@H](CCCNC(=N)CF)c3nc4c(OC)cccc4[nH]3)c2C1=O	12	32	107	–	–	–
CC(C)n1c([C@H](CCCNC(=N)CCl)NC(=O)c2cccc3c2C(=O)NC3)nc2ccccc21	3.2	8	27	–	–	–
Cn1c([C@H](CCCNC(=N)CF)NC(=O)c2ccccc2C(=O)O)nc2ccccc21	1.3	15	40	–	–	–
COc1cccc2c1nc([C@H](CCCNC(=N)CCl)NC(=O)c1cccc3c1C(=O)N(C1CC1)C3)n2C	1.1	6.7	4.7	–	–	–

SMILES	Selectivity ratio (Homo sapiens [1])	Selectivity ratio (Homo sapiens [2])	Selectivity ratio (Homo sapiens [3])	Selectivity ratio (Homo sapiens [4])	Selectivity ratio (Homo sapiens [5])	Selectivity ratio (Homo sapiens [6])
CCN1Cc2cccc(C(=O)N[C@@H](CCCNC(=N)CCl)c3nc4ccccc4n3C(C)C)c2C1=O	2	6.8	11	–	–	–
CCn1c([C@H](CCCNC(=N)CCl)NC(=O)c2cccc3c2C(=O)NC3)nc2c(OC)cccc21	2.9	19	50	–	–	–
COc1cccc2[nH]c([C@H](CCCNC(=N)CCl)NC(=O)c3cccc4c3C(=O)NC4)nc12	6.9	11	30	–	–	–
CCN1Cc2cccc(C(=O)N[C@@H](CCCNC(=N)CCl)c3nc4ccccc4[nH]3)c2C1=O	–	–	–	1.4	1.5	4.3
Cn1c([C@H](CCCNC(=N)CCl)NC(=O)c2ccccc2C(=O)O)nc2ccccc21	–	–	–	1	1.9	4.3
CCOc1cccc2c1nc([C@H](CCCNC(=N)CCl)NC(=O)c1cccc3c1C(=O)NC3)n2C	2.7	30	24	–	–	–
CCn1c([C@H](CCCNC(=N)CF)NC(=O)c2ccccc2C(=O)O)nc2ccccc21	1.7	31	39	–	18	–
CCN1Cc2cccc(C(=O)N[C@@H](CCCNC(=N)CCl)c3nc4c(OC)cccc4n3C)c2C1=O	–	–	–	1.3	5	3.9
CCn1c([C@H](CCCNC(=N)CCl)NC(=O)c2cccc3c2C(=O)NC3)nc2cc(OC)ccc21	4.4	16	21	–	–	–
CCN1Cc2cccc(C(=O)N[C@@H](CCCNC(=N)CF)c3nc4c(OC)cccc4n3CC)c2C1=O	2	40	28	–	–	–
CCN1Cc2cccc(C(=O)N[C@@H](CCCNC(=N)CCl)c3nc4c(OC)cccc4n3CC)c2C1=O	3.4	27	31	–	–	–
CCN1Cc2cccc(C(=O)N[C@@H](CCCNC(=N)CF)c3nc4cc(OC)ccc4[nH]3)c2C1=O	3.6	6.3	4.4	–	–	–
CCN1Cc2cccc(C(=O)N[C@@H](CCCNC(=N)CF)c3nc4cc(OC)ccc4n3CC)c2C1=O	2.7	70	28	–	–	–
CCOc1cccc2c1nc([C@H](CCCNC(=N)CF)NC(=O)c1cccc3c1C(=O)N(CC)C3)n2C	1	26	8.9	–	–	–
CC(C)n1c([C@H](CCCNC(=N)CF)NC(=O)c2ccccc2C(=O)O)nc2ccccc21	4.4	54	49	–	–	–
CCN1Cc2cccc(C(=O)N[C@@H](CCCNC(=N)CCl)c3nc4c(OC)cccc4[nH]3)c2C1=O	1	2.3	5	–	–	–
CCn1c([C@H](CCCNC(=N)CCl)NC(=O)c2cccc3c2C(=O)NC3)nc2ccccc21	1.8	4.8	10	–	–	–
COc1ccc2c(c1)nc([C@H](CCCNC(=N)CCl)NC(=O)c1cccc3c1C(=O)NC3)n2C	2.4	10	25	–	–	–
CCN1Cc2cccc(C(=O)N[C@@H](CCCNC(=N)CF)c3nc4ccccc4n3C)c2C1=O	1.9	11	6.1	–	–	–
COc1cccc2c1nc([C@H](CCCNC(=N)CCl)NC(=O)c1cccc3c1C(=O)N(C)C3)n2C	2.2	11	6.8	–	–	–
